Screening results: PubChem, several laboratories
Phagocytosis inh: macrophage phagocytosis inhibition; J774A.1 macrophage IgG-bead phagocytosis, imaging; inhibition, % at 5 µM; hit rate 0.07% among 110,000; AID 1029;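 active = inhibition above the mean of the plate negative controls plus 5 SD, cut at about 13% in these data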;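 note: phagocytic index as fraction of beads internalized from green versus red external bead signal; plate controls were DMSO negative control for no effect and cytochalasin-D positive control for full effect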
HIV Rev-RRE inh: inhibitors of HIV-1 Rev-RRE RNA interaction. inhibition, % at 8 µM. hit rate 0.79% among 97,000. Rev peptide-RRE RNA binding, FRET. AID 704. P05866;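 active = inhibition above the screen-wide mean plus 3 SD, cut at about 35% in these data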;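 note: 0% = median DMSO wells and 100% = median Neomycin B control wells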
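System: Cy5-labelled duplex RRE RNA binding fluorescein-labelled HIV Rev peptide; Signal: fluorescein-to-Cy5 FRET, 480 nm excitation; Also added: labelled Rev peptide; Compound: one concentration, 8 µM nominal; Buffer or medium: HEPES pH 7.5 salt buffer with EDTA; Read-out: % inhibition of FRET ratio versus controls; Schedule: 5 min preincubation and 15 min binding, 25 °C.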
PTK2B oligo ant: antagonists of human Pyk2 oligomerization; Q14289; Q293 cells, Pyk2 FERM NanoBiT luminescence; stronger effect = lower value; z-score (the deposit names both 25 µM and 10 µM); hit rate 0.83% among 99,000; AID 1347419;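 active = Z-score of -3 or lower, scaled per plate to the spread of control and sample wells; inactive = z-score above -3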;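 note: negative z-score means lost luminescence so less FERM oligomerization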
Cav32 inh: inhibitors of human Cav3.2 T-type calcium channel; O95180; Cav3.2-expressing cells, Fluo-4 calcium fluorescence FDSS; stronger effect = lower value; B-score at 10 µM; hit rate 4% among 100,000;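 active = single-dose well whose peak fluorescence ratio is a statistical outlier from its plate by either plate-standardised score or position-corrected B-score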
DAT uptake mod: human DAT dopamine uptake with cocaine, either direction | Q01959 | AID 449768 | B-score at 10 µM | LLC-PK1 hDAT cells, [14C]-dopamine uptake with cocaine IC80; actives deviate in either direction | hit rate 1.3% among 110,000;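 active = Z score or B-score, a plate-position-corrected score, falls beyond the plate's 99.7% confidence bounds, in either direction; inactive = both scores lie inside the 99.7% bounds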;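 note: scored against the spread of the other compound wells on the same plate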
Measles CPE: protection of cells from measles virus; protection (pct of control), % at 4 µM; Measles virus-infected cells, CPE protection, absorbance; AID 841; hit rate 1.5% among 140,000; in the data active = protection mostly above about 24%, no sharp cut-off; inactive = mostly below about 26%
The depositor's hits bear a star; / = not tested or not shown; [ ] = remark or other dose. An excerpt weighted towards active compounds, which were near 5.9% of everything screened.

SMILES	Phagocytosis inh	HIV Rev-RRE inh	PTK2B oligo ant	Cav32 inh	DAT uptake mod	Measles CPE
CCN(CC)S(=O)(=O)c1cccc(-c2nnc(SC(C)C(=O)NCCC3=CCCCC3)o2)c1 (stereo not given)	/	-1	-0.6	-2.9*	0.28	15
O=C(Nc1ccccc1)C1=C[C@H](C2CC2)C[C@H](OCCCCO)O1	/	/	/	1.4	0.53	/
COc1ccc(CC(=O)Nc2c3c(nn2-c2cccc(C)c2C)CS(=O)C3)cc1OC (stereo not given)	-1	3	1.2	1.7	0.85	28
CCc1ccc2[nH]c(=O)c(CN(Cc3ccccc3)C(=O)Nc3ccccc3OC)cc2c1	/	5	-2	-4.3*	-0.64	5
CC1(C)CC(CC(=O)Nc2ccc([N+](=O)[O-])cc2)C(=O)O1 (stereo not given)	/	2	0.3	-0.42	0.46	35*
COc1ccc(-n2c(Cc3cccn3C)nnc2SCC(=O)NCc2ccc(F)cc2)cc1	0	/	/	-7.1*	2.3	33
CC(C)c1cccc(C(C)C)c1NC(=O)Cn1c(=O)cnc2ccccc21	/	/	/	/	/	11
O=C(NCCc1ccccc1)c1cccnc1N1CCCCCC1	0	10	-1.5	0.61	0.46	36*
CCCCc1cc(=O)oc2cc(OCC(=O)N(CC)CC)c(Cl)cc12	1	/	/	-3.1*	0.99	11
Cc1cccc(-c2c3c(=O)n(C)c(=O)n(C)c3c3nnc4ccccc4n23)c1	/	49*	0.39	/	/	/
C=C(C)COc1ccc(-c2n[nH]c(C)c2-c2ccc(Br)cc2)c(O)c1	/	17	-0.67	0.022	-0.77	6
Cc1nc(NC(=O)c2ccccc2)sc1C1(C)CC(c2c(Cl)cccc2Cl)=NO1 (stereo not given)	/	/	/	-0.86	0.78	/
O=S1(=O)CCC(N=Cc2cc(Br)ccc2O)C1 (stereo not given)	0	12	-0.17	-12*	-0.65	32
CCN1CCN(C(c2cccs2)C(C)NC(=O)C(C)C)CC1 (stereo not given)	/	/	/	0.77	-0.0011	28
CCOC(=O)N1CCN(c2cc(NCCC(=O)O)c3c4c(onc24)-c2ccccc2C3=O)CC1	-4	/	-0.49	/	-0.01	11
CCN(CC)CCNC(=O)c1cc2c(=O)n(C)c3ccccc3c2n1C	0	0	/	0.41	-1	41*
CC1CCN(c2c(NCC3CCC(C(=O)NCc4ccccc4Cl)CC3)c(=O)c2=O)CC1 (stereo not given)	/	/	/	/	/	6
Cc1nc2c(-c3ccccc3)c(C)nn2c(C)c1CCC(=O)NCc1ccco1	1	/	/	0.44	-0.41	13
CCc1ccc2nc(N3C(=O)C(O)=C(C(=O)c4ccco4)C3c3cccs3)sc2c1 (stereo not given)	/	13	0.4	-4.3*	-0.11	6
COc1cccc(C(=O)N(Cc2ccc3c(c2)OCO3)Cc2nc3ccccc3c(=O)[nH]2)c1	0	5	-3.4*	-0.056	0.83	8
CCN(CC)c1ccc(C=C(c2nnnn2-c2ccc(C)cc2)c2nnnn2-c2ccc(C)cc2)cc1	-11	/	/	/	/	8
CC(C)Oc1cccc(C(=O)Nc2ccccc2N2CCOCC2)c1	-2	8	-0.72	-1.9	-0.19	11
CCOC(=O)N1CCN(CC(O)c2ccc3cc[nH]c3c2)CC1 (stereo not given)	0	0	/	0.47	0.65	34
O=C1NCCN1Cc1ccc(F)cc1	-1	4	0.67	0.56	-1.3	36*
NC(=O)C1CCN(c2ncnc3c(-c4ccccc4)nsc23)CC1	0	-2	-0.36	0.84	-7.2*	32
SMILES	Phagocytosis inh	HIV Rev-RRE inh	PTK2B oligo ant	Cav32 inh	DAT uptake mod	Measles CPE
CC1CN(S(=O)(=O)c2cccc(-c3csc(-c4ccccc4)n3)c2)CC(C)O1 (stereo not given)	0	12	-0.84	-1.1	2.4*	13
Nc1c(C(=O)Nc2ccccc2)sc2nc3c(c(-c4ccco4)c12)CCCC3	/	5	-1.1	-2.1	0.73	5
COc1ccc(C2CC(=O)N3C(=C2C#N)SCC3(O)c2ccccc2)cc1 (stereo not given)	2	10	-2.7	-6*	-0.33	4
CCC(C)NC(=O)Cc1cn(C)c2ccccc12 (stereo not given)	0	6	0.54	1.1	-0.65	2
COc1cccc(-c2nc(CS(=O)(=O)CC(=O)NC3CCCc4ccccc43)c(C)o2)c1 (stereo not given)	/	3	/	-6.8*	0.036	2
CCc1nnc(NC(=O)CSc2nnc(CNc3cccc(Cl)c3)n2CC)s1	-1	12	-0.03	-1.5	-0.37	5
CC1(c2ccccc2)CC(C)(C)N(C(=O)C2CCCO2)c2ccccc21 (stereo not given)	-1	10	-0.34	-4.5*	-0.84	3
c1ccc(-n2cnc3cc(NCc4ccccn4)ccc32)cc1	0	5	-3.4*	1	0.049	4
COc1ccc(OCC(=O)N2CCN(C(=O)c3ccccc3)CC2)cc1	0	3	0.89	-0.33	1.2	24
CS(=O)(=O)N1CCN(C(=O)c2cc(-c3ccccc3)nc3ccccc23)CC1	0	-1	0.57	0.0012	-0.046	5
CCOC(=O)c1ccc(NC(=O)CC2C(=O)N(c3ccc(F)cc3)C(=O)N2CCC(C)C)cc1 (stereo not given)	0	12	-1.5	-4.5*	2.4	3
Cc1ccc(S(=O)(=O)Nc2ccnc3ccccc23)cc1	/	4	-0.6	-0.24	-8*	1
Cn1cccc1Cc1nnc(SCC(=O)N2CCc3ccccc32)n1CCc1ccccc1	1	/	/	-8.7*	1.8	6
O=C(NCc1cccc(C(F)(F)F)c1)C1CC(c2ccc(C(F)(F)F)cc2)=NO1 (stereo not given)	/	/	/	-1.7	1.5	/
Cc1ccc(C(=O)OCc2ccc3c(c2)OCO3)cc1S(=O)(=O)N1CCCCC1	-3	17	-0.57	-4.1*	0.2	4
CN(C)C(=O)CSc1nnc(Cc2ccccc2)n1Cc1ccco1	/	2	0.04	-0.077	-1.1	6
Oc1ccc(N=C/C=C/c2cccc(Br)c2)cc1-c1nc2ccccc2s1	-9	/	/	/	/	2
CCN(CC)S(=O)(=O)c1cccc(C(=O)N2CCCCC2)c1	-1	-3	-1	0.11	-0.88	15
COC(=O)c1c[nH]n2c(=O)cc(CCl)nc12	0	7	-0.23	-0.0027	-0.6	2
COC(=O)CNc1c(-c2ccccn2)nc2ccc(Br)cn12	-2	30	0.13	-0.28	-7.2*	9
Cc1cc(C)c2nc(N3CCCC(C(=O)N4CCN(c5ncccn5)CC4)C3)sc2c1 (stereo not given)	-1	-5	-0.2	-2.3	0.03	22
Cc1cccc(NC(=O)C2=C(O)c3ccccc3N(C)S2(=O)=O)c1	0	8	-0.07	-1	2.5	4
CCCC(=O)N(Cc1cc2ccccc2[nH]c1=O)c1ccccc1OC	0	-1	-0.37	-0.33	-0.084	38*
COc1ccc(C(C)(C)C)cc1NC(=S)NCCN1CCOCC1	-2	/	/	/	/	4
Cc1nn(C)cc1C1Nc2ccccc2C(=O)N1O (stereo not given)	/	2	0.24	0.46	-0.19	11
O=C(C1CC1)N1CCc2cc(Br)cc(S(=O)(=O)N3CCCCCC3)c21	0	/	-1	-3.5	6*	21
